According to publication PMC7657097 (Medical Mycology, 2020):
In brackets after ≈: the same amount, converted by molar mass. Where two headings read alike, the source gives them in different places.

Tests used:
A. fumigatus [1] = test: Metabolic assay; type: cell-based, Aspergillus fumigatus; conditions: for inhibition of metabolic activity: A. fumigatus strains Af293, CEA10 and DTO342-B2, 1 μM peptide, initial experiments, results not shown
In short: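 A. fumigatus grown 4 days on PDA at 37°C; conidia scraped into saline with 0.002% Tween 20 and counted by haemocytometer. Each well held 5 × 10³ conidia, glucose (final 2%), resazurin and water-diluted peptide. Controls lacked peptide or cells; edge wells held water. Absorbance at 570 nm, corrected for the no-cell control, read repeatedly. Initial strain set tested in duplicate.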

A. fumigatus [2] = conditions: EUCAST, ref [27], cited from earlier work
[3] = tested on: primary human nasal epithelial cells; test: Cytotoxicity test; type: cell-based; conditions: 5 μM peptide, 3 hours at 37°C, WST-1
In short: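 Primary human nasal epithelial cells were grown to confluency in bronchial epithelial cell medium. Cells were exposed to peptide, then washed three times with PBS. Viability was measured colorimetrically with WST-1 (10% v/v in cell medium). Controls were no peptide (100% viability) and 70% ethanol (total loss of viability). Runs were in triplicate, and treated wells were compared with no-peptide wells by two-tailed paired Student t test.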

Compound | MIC (A. fumigatus [2]; A. fumigatus DTO 326-I1) | MIC (A. fumigatus [2]; A. fumigatus DTO 327-A8) | inhibition of metabolic activity (A. fumigatus [1]) | further results
LLGDFFRKSKEKIGKEFKRIVQRIKDFLRNLVPRTES-NH2 [LL-37] |  |  |  | concentration at which metabolic activity is inhibited (A. fumigatus [1]; azole-resistant A. fumigatus strains DTO 327-A8 and 326-I1, tested at 1 and 5 μM, 0.125×MM, 105 μM resazurin, 37°C, 27 h, two experiments): did not inhibit metabolic activity
CCC(C)n1ncn(-c2ccc(N3CCN(c4ccc(OCC5COC(Cn6cncn6)(c6ccc(Cl)cc6Cl)O5)cc4)CC3)cc2)c1=O (stereo not drawn) [ITC, itraconazole] | Human patient from hematology; Resistant to ITC (>16), POS (1), Intermediate for VRC (2) mg/l | Human ICU patient; Resistant to ITC (>16), POS (0.25), VRC (>16) mg/l |  | 
RRWVQRWIRRWRKVAAARRWVQRWIRRWRPKV-NH2 [CR173] |  |  | inhibited the metabolic activity strongly | 
APKAMRRWVQRWIRRWRPKVLQKNNYL-NH2 [CR183] |  |  | inhibited the metabolic activity strongly | 
CCO [EtOH, ethanol] |  |  |  | cell viability, Average (%) ([3]; no peptide = 100% viability, in triplo): 17.5%; cytotoxic effect vs no peptide ([3]; two-tailed paired Student t test): increased cytotoxic activity
C[C@@H](c1ncncc1F)[C@](O)(Cn1cncn1)c1ccc(F)cc1F [VRC, voriconazole] | 2 µg/mL (≈ 5.73 µM) | Human ICU patient; Resistant to ITC (>16), POS (0.25), VRC (>16) mg/l |  | 
